Assay results collected from several papers.
Compare with care: the assays were run in different laboratories.
Technique: competition with immobilised ligand
RPS6KA2 N-terminal kinase domain: Ribosomal protein S6 kinase alpha-2, N-terminal kinase domain (RPS6KA2, Homo sapiens, UniProt Q15349)
RPS6KA2 C-terminal kinase domain: Ribosomal protein S6 kinase alpha-2, C-terminal kinase domain (RPS6KA2, Homo sapiens, UniProt Q15349)

With `N#CC1(c2ccccn2)CCN(Cc2cc(C(=O)N3CCCC3)c(=O)n3ccccc23)CC1` the remaining binding was 88% (RPS6KA2 N-terminal kinase domain; cell-free assay; 1 µM).
For `C=CC(=O)N1CCC(C(=O)NCC(=O)N2CCN(c3nc(-c4cnc(N)nc4C(F)F)nc(N4CCOCC4)n3)CC2)CC1`, the remaining binding was 93% (RPS6KA2 C-terminal kinase domain; binding; 1 µM).
The remaining binding of `COc1ccnn2ncc(-c3ccnc(N(C)C)n3)c12` is reported as 100% (RPS6KA2 C-terminal kinase domain; binding; 1 µM).
The remaining binding of `CCOCCn1cc(C(=O)Nc2ccc(-n3nc(-c4cccnc4)cc3C(F)(F)F)cn2)ccc1=O` is reported as 84% (RPS6KA2 N-terminal kinase domain; cell-free assay; 1 µM).
`CNC(=O)[C@@H]1CC[C@@H](n2c(-c3ccc4cnccc4c3)nc3ccc(C(=O)NCc4cccc(C(N)=O)c4)cc32)C1` gave a remaining binding of 91% (RPS6KA2 C-terminal kinase domain; binding; 1 µM).
`COc1ncc2cc3ccccc3nc2c1C#N` has a remaining binding of 94% (RPS6KA2 C-terminal kinase domain; cell-free assay; 5 µM).
`CN(C)c1nccc(-c2cnn3ncccc23)n1` gave a remaining binding of 100% (RPS6KA2 N-terminal kinase domain; binding; 1 µM).
`COc1ccc2c(O[C@@H]3C[C@H]4C(=O)N[C@]5(C(=O)O)CC5/C=C\CCCCC[C@H](NC(=O)OC5CCCC5)C(=O)N4C3)cc(-c3csc(NC(=O)C(C)C)n3)nc2c1C` (stereo partly drawn) gave a remaining binding of 100% (RPS6KA2 C-terminal kinase domain; cell-free assay; 1 µM).
`CN(c1nccc(-c2cnn3ncccc23)n1)C1CC1` has a remaining binding of 100% (RPS6KA2 C-terminal kinase domain; binding; 1 µM).
The remaining binding of `COc1ccc2cc(OCC3(C(=O)O)CN(C(=O)c4ccc(F)cc4)C3)ccc2c1` is reported as 100% (RPS6KA2 C-terminal kinase domain; cell-free assay; 1 µM).
The remaining binding of `O=C(c1ccc(Nc2ncc(Cl)c(-c3cc4ccccc4s3)n2)cc1)N1CCC(N2CCCC2)CC1` is reported as 100% (RPS6KA2 N-terminal kinase domain; binding; 1 µM).
With `N[C@@H]1CCN(c2nccc(-c3cnn4ncccc34)n2)C1` the remaining binding was 100% (RPS6KA2 C-terminal kinase domain; binding; 1 µM).
The remaining binding of `O=C(Nc1c[nH]nc1C(=O)NC1CCNCC1)c1cc(F)cc(F)c1` is reported as 100% (RPS6KA2 N-terminal kinase domain; binding; 1 µM).
For `CN1CCN(c2cnc3c(C4CCN(C(=O)c5ccc(OC(F)(F)F)cc5N)CC4)ncnc3c2)CC1`, the remaining binding was 100% (RPS6KA2 C-terminal kinase domain; cell-free assay; 1 µM).
With `COc1cnc(Nc2cccc(S(N)(=O)=O)c2)nc1N1CCN(c2ccccc2)C(=O)C1` the remaining binding was 100% (RPS6KA2 C-terminal kinase domain; binding; 1 µM).
With `FC(F)(F)Oc1cccc(-c2cnc3ccc(-c4ccncc4)nn23)c1` the remaining binding was 82% (RPS6KA2 C-terminal kinase domain; binding; 5 µM).
`O=C(NCCCN1CCOCC1)c1ccc(Nc2nccc(-c3cc4ccccc4s3)n2)cc1` has a remaining binding of 16% (RPS6KA2 C-terminal kinase domain; binding; 1 µM).
For `COc1cnc(Nc2cccc(S(N)(=O)=O)c2)nc1N1CCN(c2ccccc2)CC1`, the remaining binding was 93% (RPS6KA2 N-terminal kinase domain; binding; 1 µM).
`CN(CCCC(F)(F)F)c1nccc(-c2cnn3ncccc23)n1` gave a remaining binding of 86% (RPS6KA2 N-terminal kinase domain; binding; 1 µM).
With `Nc1ncc2c(n1)-c1c([nH]c3ccc(C#CC4CC4)cc13)CCCC2` the remaining binding was 92% (RPS6KA2 C-terminal kinase domain; binding; 1 µM).
The remaining binding of `O=C(NCC1CCOCC1)c1n[nH]cc1NC(=O)c1c(F)cccc1F` is reported as 100% (RPS6KA2 C-terminal kinase domain; binding; 1 µM).
`CCN1CCN(Cc2ccc(C(=O)Nc3ccc(C)c(Oc4ccc5c(c4)CC(=O)N5)c3)cc2C(F)(F)F)CC1` has a remaining binding of 91% (RPS6KA2 C-terminal kinase domain; binding; 1 µM).
For `CS(=O)(=O)c1cc(C2(NC(=O)c3cncc4c3cnn4-c3ccc(F)cc3)CC2)ccn1`, the remaining binding was 88% (RPS6KA2 C-terminal kinase domain; cell-free assay; 1 µM).
The remaining binding of `Cc1cnc(Nc2ccc(C(=O)N3CCC(N4CCCC4)CC3)cc2)nc1-c1cc2ccccc2s1` is reported as 100% (RPS6KA2 N-terminal kinase domain; binding; 1 µM).
With `CS(=O)(=O)N1CCCC(NC(=O)[C@H](CCC2CCCCC2)NC(=O)c2ccc(CNC(=O)c3cnc4ccccn34)cc2)C1` (stereo partly drawn) the remaining binding was 94% (RPS6KA2 C-terminal kinase domain; cell-free assay; 0.1 µM).
The remaining binding of `c1cncc(-c2cccc(Nc3nccc(NC4CCCCC4)n3)c2)c1` is reported as 44% (RPS6KA2 N-terminal kinase domain; binding; 10 µM).
`Cc1cnn2ncc(-c3ccnc(N(C)C)n3)c2c1` has a remaining binding of 100% (RPS6KA2 C-terminal kinase domain; binding; 1 µM).
`O=C(NCCCN1CCOCC1)c1ccc(Nc2ncc(Cl)c(-c3ccc(Cl)s3)n2)cc1` gave a remaining binding of 63% (RPS6KA2 C-terminal kinase domain; binding; 1 µM).
With `O=C(Nc1cccnn1)N1CCC(=Cc2cccc(Oc3ccc(C(F)(F)F)cn3)c2)CC1` the remaining binding was 100% (RPS6KA2 C-terminal kinase domain; cell-free assay; 1 µM).
The remaining binding of `O=C(c1ccc(Nc2nccc(-c3cc4ccccc4s3)n2)cc1)N1CCC(N2CCCC2)CC1` is reported as 100% (RPS6KA2 N-terminal kinase domain; binding; 1 µM).
For `C[C@@H](c1ccc(-n2cnc3c(N)ncnc32)cc1)N1CCc2nn(C)c(Cc3ccccc3)c2C1=O`, the remaining binding was 96% (RPS6KA2 N-terminal kinase domain; binding; 0.1 µM).
With `O=C(c1ccc(Nc2ncc(Cl)c(-c3ccc(Cl)s3)n2)cc1)N1CCC(N2CCCC2)CC1` the remaining binding was 71% (RPS6KA2 C-terminal kinase domain; binding; 1 µM).
For `CN(C)c1nccc(-c2cnc3ncccn23)n1`, the remaining binding was 83% (RPS6KA2 N-terminal kinase domain; binding; 1 µM).
